Drawing on ChEMBL document CHEMBL3272012, “5-(Tetradecyloxy)-2-furancarboxylic acid and related hypolipidemic fatty acid-like alkyloxyarylcarboxylic acids” (J Med Chem, 1977), this text covers inhibition in vivo and Activity for four compounds.

For data set [1], the system named is Rattus norvegicus. The experiment in a line: Hypolipidemic activity in Wistar rat assessed as reduction in plasma triglyceride level at 443 umol/kg/day administered through diet for 4 days. It is filed as functional. Particulars: 96 h. The essentials: (§1)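 Young male Wistar rats (initial weight 170-190 g), groups of six, fed compound mixed into Purina Lab Chow ad libitum for 4 or 10 days; daily dose calculated from food consumption and body weight. Bled by cardiac puncture; plasma cholesterol and triglycerides by automated procedures; percent reduction versus simultaneous untreated controls, Student's t test.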

The subject of data set [2] is Rattus norvegicus. As to the kind of experiment: Hypolipidemic activity in Wistar rat assessed as reduction in plasma cholesterol level at 443 umol/kg/day administered through diet for 4 days. It is filed as functional. The conditions noted are these: 96 h. In short, it runs like this:
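Young male Wistar rats, 170-190 g initial weight, groups of six, given compound mixed thoroughly into Purina Lab Chow ad libitum for 4 or 10 days as stated. Daily dose calculated from food consumption and body weight. Bled by cardiac puncture at end of treatment; plasma cholesterol measured by automated procedure. Expressed as percent reduction versus simultaneous untreated control group; Student's t test.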

Data set [3] has as its system Rattus norvegicus. The experiment in a line: Increase in cholesterol level in Wistar rat liver at 443 umol/kg/day administered through diet for 4 days. Particulars: in vivo, po, 96 h. It counts as ADME, organism-based.
Data set [4] has as its system Rattus norvegicus. The experiment in a line: Increase in liver weight in Wistar rat at 443 umol/kg/day administered through diet for 4 days. It is filed as ADME, organism-based. The conditions noted are these: in vivo, po, 96 h.
Data set [5] relates to Rattus norvegicus. As to the kind of experiment: Hypolipidemic activity in Wistar rat assessed as reduction in plasma cholesterol level at 351 umol/kg/day administered through diet for 4 days. It counts as functional. The conditions noted are these: 96 h. In short, it runs like this:
(§2)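 Young male Wistar rats, 170-190 g at start, in groups of six, given compound mixed into Purina Lab Chow ad libitum for 4 or 10 days as stated. Daily dose was calculated from food consumption and body weight. Plasma was taken by cardiac puncture at the end and cholesterol measured by automated procedure. Results are % reduction versus a concurrent untreated control group, with Student's t test.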

For data set [6], the system named is Rattus norvegicus. As to the kind of experiment: Increase in liver weight in Wistar rat at 351 umol/kg/day administered through diet for 4 days. The conditions noted are these: in vivo, po, 96 h. It is filed as ADME, organism-based.
For data set [7], the system named is Rattus norvegicus. As to the kind of experiment: Hypolipidemic activity in Wistar rat assessed as reduction in plasma triglyceride level at 351 umol/kg/day administered through diet for 4 days. It counts as functional. Particulars: 96 h. In short, it runs like this: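 Young male Wistar rats, 170-190 g at start, six per group, given compound mixed into Purina Lab Chow, fed ad libitum for 4 or 10 days. Daily dose calculated from food consumption and body weight. Rats bled by cardiac puncture at end of treatment. Plasma triglycerides determined by automated procedure. Expressed as percent reduction versus a concurrent untreated control group, Student's t test.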

Data set [8] has as its system Rattus norvegicus. The experiment in a line: Increase in cholesterol level in Wistar rat liver at 351 umol/kg/day administered through diet for 4 days. It is filed as ADME, organism-based. The conditions noted are these: in vivo, po, 96 h.
In data set [9] the test system is Rattus norvegicus. As to the kind of experiment: Inhibition of fatty acid biosynthesis in meal fed Wistar rat liver assessed as sodium [1-14C]acetate incorporation at 188 mg/kg/day administered through diet for 7 days measured 1 hr after labeled acetate challenge by liquid scintillation spectrometry (reference value: 182 +/- 22 x 10^-3 dpm). It counts as functional.

Data set [10] deals with Rattus norvegicus. As to the kind of experiment: Inhibition of fatty acid biosynthesis in Ad Lib fed Wistar rat liver assessed as sodium [1-14C]acetate incorporation at 261 mg/kg/day administered through diet for 7 days measured 1 hr after labeled acetate challenge by liquid scintillation spectrometry (reference value: 27.2 +/- 4.8 x 10^-3 dpm). It counts as functional.

For data set [11], the system named is Rattus norvegicus. As to the kind of experiment: Inhibition of cholesterol biosynthesis in meal fed Wistar rat liver assessed as sodium [1-14C]acetate incorporation at 188 mg/kg/day administered through diet for 7 days measured 1 hr after labeled acetate challenge by liquid scintillation spectrometry (reference value: 41.3 +/- 3.2 x 10^-3 dpm). It counts as functional.

The test system of data set [12] is Rattus norvegicus. As to the kind of experiment: Hypolipidemic activity in Wistar rat assessed as reduction in plasma triglyceride level at 766 umol/kg/day administered through diet for 10 days. It is filed as functional. The conditions noted are these: 240 h.
The subject of data set [13] is Rattus norvegicus. The experiment in a line: Increase in liver weight in Wistar rat at 1693 umol/kg/day administered through diet for 10 days. The conditions noted are these: in vivo, po, 240 h. It is filed as ADME, organism-based.
Data set [14] deals with Rattus norvegicus. The experiment in a line: Hypolipidemic activity in Wistar rat assessed as reduction in plasma triglyceride level at 119 umol/kg/day administered through diet for 10 days. It is filed as functional. The conditions noted are these: 240 h. The essentials:
(§3)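 Young male Wistar rats, 170-190 g initial weight, six per group, fed drug mixed thoroughly into Purina Lab Chow ad libitum for the stated days; daily dose calculated from food consumption and body weight. Bled by cardiac puncture at end; plasma cholesterol and triglycerides by automated procedures, expressed as percent reduction versus simultaneous untreated controls; Student's t test.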

The test system of data set [15] is Rattus norvegicus. The experiment in a line: Inhibition of cholesterol biosynthesis in Ad Lib fed Wistar rat liver assessed as sodium [1-14C]acetate incorporation at 261 mg/kg/day administered through diet for 7 days measured 1 hr after labeled acetate challenge by liquid scintillation spectrometry (reference value: 12.7 +/- 2.6 x 10^-3 dpm). It counts as functional.

Data set [16] has as its system Rattus norvegicus. The experiment in a line: Hypolipidemic activity in Wistar rat assessed as reduction in plasma triglyceride level at 304 umol/kg/day administered through diet for 10 days. It is filed as functional. Particulars: 240 h. In short, it runs like this:
as §3

In data set [17] the test system is Rattus norvegicus. The experiment in a line: Increase in liver weight in Wistar rat at 766 umol/kg/day administered through diet for 10 days. It is filed as ADME, organism-based. The conditions noted are these: in vivo, po, 240 h.
Data set [18] deals with Rattus norvegicus. As to the kind of experiment: Increase in liver weight in Wistar rat at 119 umol/kg/day administered through diet for 10 days. It is filed as ADME, organism-based. The conditions noted are these: in vivo, po, 240 h.
In data set [19] the test system is Rattus norvegicus. The experiment in a line: Hypolipidemic activity in Wistar rat assessed as reduction in plasma cholesterol level at 766 umol/kg/day administered through diet for 10 days. It is filed as functional. Particulars: 240 h. In short, it runs like this: as §1
The subject of data set [20] is Rattus norvegicus. As to the kind of experiment: Hypolipidemic activity in Wistar rat assessed as reduction in plasma cholesterol level at 119 umol/kg/day administered through diet for 10 days. It counts as functional. Particulars: 240 h. The essentials: as §2
Data set [21] deals with Rattus norvegicus. The experiment in a line: Hypolipidemic activity in Wistar rat assessed as reduction in plasma triglyceride level at 1693 umol/kg/day administered through diet for 10 days. It counts as functional. The conditions noted are these: 240 h. In short, it runs like this:
as §3

The subject of data set [22] is Rattus norvegicus. As to the kind of experiment: Hypolipidemic activity in Wistar rat assessed as reduction in plasma cholesterol level at 1693 umol/kg/day administered through diet for 10 days. It is filed as functional. Particulars: 240 h. The essentials: as §2
Data set [23] relates to Rattus norvegicus. As to the kind of experiment: Increase in liver weight in Wistar rat at 304 umol/kg/day administered through diet for 10 days. It is filed as ADME, organism-based. The conditions noted are these: in vivo, po, 240 h.
Data set [24] deals with Rattus norvegicus. As to the kind of experiment: Hypolipidemic activity in Wistar rat assessed as reduction in plasma cholesterol level at 304 umol/kg/day administered through diet for 10 days. The conditions noted are these: 240 h. It is filed as functional. The essentials: as §2
Data set [25] relates to Rattus norvegicus. The experiment in a line: Hypolipidemic activity in Wistar rat assessed as reduction in plasma cholesterol level at 319 umol/kg/day administered through diet for 4 days. Particulars: 96 h. It counts as functional. The essentials: as §2
The subject of data set [26] is Rattus norvegicus. The experiment in a line: Increase in liver weight in Wistar rat at 319 umol/kg/day administered through diet for 4 days. It is filed as ADME, organism-based. The conditions noted are these: in vivo, po, 96 h.
For data set [27], the system named is Rattus norvegicus. The experiment in a line: Hypolipidemic activity in Wistar rat assessed as reduction in plasma triglyceride level at 319 umol/kg/day administered through diet for 4 days. It is filed as functional. Particulars: 96 h. In short, it runs like this: as §3
The subject of data set [28] is Rattus norvegicus. The experiment in a line: Increase in cholesterol level in Wistar rat liver at 319 umol/kg/day administered through diet for 4 days. It counts as ADME, organism-based. The conditions noted are these: in vivo, po, 96 h.

Turning to `CCCCCCCCCCCCCCOc1ccc(C(=O)OCC)o1`, the inhibition in vivo at 443 µmol/kg in the data set with Rattus norvegicus [1] stood at 64%; with Rattus norvegicus [2], 30%. Further, the Activity with Rattus norvegicus [3] is recorded as 0%; in the data set on Rattus norvegicus [4], 6%.

For the compound `CCCCCCCC/C=C/CCCCCCCCOc1ccc(C(=O)O)o1`, the figures for the inhibition in vivo at 351 µmol/kg in the data set with Rattus norvegicus [5] and in the data set with Rattus norvegicus [7] were 4% and 26%, respectively. The Activity in the data set on Rattus norvegicus [6] amounted to 0%; in the data set with Rattus norvegicus [8], 11%.

`CCOC(=O)C(C)(C)Oc1ccc(Cl)cc1` [CLOFIBRATE]: the Activity is 205000 dpm with Rattus norvegicus [9]; 50000 dpm in the data set with Rattus norvegicus [10]; 43300 dpm in the data set on Rattus norvegicus [11]; 50% with Rattus norvegicus [13]; 4100 dpm with Rattus norvegicus [15]; 22% in the data set on Rattus norvegicus [17]. In addition, the Activity with Rattus norvegicus [18] is 0%; in the data set on Rattus norvegicus [23], 2%. The inhibition in vivo at 766 µmol/kg in the data set with Rattus norvegicus [12] came out at 66%; with Rattus norvegicus [19], 36%. The figures for the inhibition in vivo at 119 µmol/kg in the data set with Rattus norvegicus [14] and in the data set with Rattus norvegicus [20] were 30% and 9%, respectively. Moreover, the inhibition in vivo at 304 µmol/kg with Rattus norvegicus [16] came out at 48%; with Rattus norvegicus [24], 18%. For the same compound, the inhibition in vivo at 1693 µmol/kg is 78% in the data set with Rattus norvegicus [21] and 41% in the data set on Rattus norvegicus [22].

`CCCCCCCCCCCCCOc1ccc(C(=O)O)o1`: the inhibition in vivo at 319 µmol/kg came to 31% in the data set on Rattus norvegicus [25] and 6% in the data set with Rattus norvegicus [27]. For the same compound, the Activity in the data set on Rattus norvegicus [26] was found to be 15%; with Rattus norvegicus [28], 3%.
